Assay results published in ChEMBL document CHEMBL4350976, “Sequence modification of heptapeptide selected by phage display as homing device for HT-29 colon cancer cells to improve the anti-tumour activity of drug delivery systems” (Eur J Med Chem, 2019).
Where a SMILES comes first, the peptide text is derived from it. The star is where a group is joined. X1 = COc1cccc2c1C(=O)c1c(O)c3c(c(O)c1C2=O)C[C@@](O)(/C(C)=N/OCC(=O)*)C[C@@H]3O[C@H]1C[C@H](N)[C@H](O)[C@H](C)O1

Columns and labels:
NCI-H1650 = assay: Potency index, ratio of compound IC50 to Daunomycin IC50 for human NCI-H1650 cells preincubated for 24 hrs under serum free condition followed by compound washout and further incubation for 48 hrs in presence of serum by MTT assay; type: functional
HT-29 = assay: Antitumor activity against human HT-29 cells xenografted in SCID mouse assessed as decrease in number of Ki-67 positive cells measured as proliferation index at 38.3 mg/kg, ip administered thrice in first week (on days 13, 16, 20, 23 and 27) and twice in second week starting from 13 days post inoculation measured at day 30 post inoculation by KI-67-staining based light microscopic analysis (reference value: 100%); type: functional; parameters: scale not given: the % may be the effect or the level left
Method in brief: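 Tumours from the SCID HT-29 orthotopic study were formalin-fixed and paraffin-embedded, cut at 2 µm, and given citrate pH 6 retrieval at 98 °C for 40 min. They were stained with anti-human Ki-67 (1:40, 1 h RT), then a biotinylated link, HRP polymer and AEC. Ki-67+ cells were counted in 5 fields per tumour at 40× magnification. The proliferation index is the % positive cells.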

MCF7 = assay: Cytostatic activity against human MCF7 cells preincubated for 24 hrs under serum free condition followed by compound washout and further incubation for 48 hrs in presence of serum by MTT assay; type: functional, cell-based
Method in brief: (§1)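 Cells were grown at 37 °C in 5% CO2 in medium with 10% heat-inactivated FBS (20% for OVCAR-3) plus penicillin/streptomycin. The medium was RPMI-1640 for most lines, DMEM for U-87 MG and MRC-5, and IMDM for PE/CA-PJ lines. Seeding was 3×10^3–10×10^3 cells per well. Cells had 24 h compound exposure, a wash, and 48 h further culture. Read-out was MTT, normalized to untreated cells and fitted by nonlinear regression for IC50.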

PC-3 = assay: Cytostatic activity against human PC3 cells preincubated for 24 hrs under serum free condition followed by compound washout and further incubation for 48 hrs in presence of serum by MTT assay; type: functional, cell-based; method in brief: as §1
PANC-1 = assay: Cytostatic activity against human PANC1 cells preincubated for 24 hrs under serum free condition followed by compound washout and further incubation for 48 hrs in presence of serum by MTT assay; type: functional, cell-based; method in brief: as §1
U-87 MG = assay: Potency index, ratio of compound IC50 to Daunomycin IC50 for human U87 cells preincubated for 24 hrs under serum free condition followed by compound washout and further incubation for 48 hrs in presence of serum by MTT assay; type: functional, U-87MG ATCC
A2058 = assay: Cytostatic activity against human A2058 cells preincubated for 24 hrs under serum free condition followed by compound washout and further incubation for 48 hrs in presence of serum by MTT assay; type: functional, cell-based; method in brief: as §1
[1] = Drug uptake in mitochondria of human HT-29 cells assessed as increase in fluorescence at 50 uM after 30 mins by MitoTracker deep red staining based confocal microscopic analysis; type: ADME; conditions: ht-29, 0.5 h
Method in brief: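 HT-29 cells were exposed to 50 µM conjugate for 30 min before imaging. Lysosomes were stained with LysoTracker Deep Red and mitochondria with MitoTracker Deep Red. Confocal imaging detected Dau at 550–600 nm.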

[2] = Stability in human plasma assessed as parent compound remaining at 30 uM measured after 1 hr by LC/MS analysis; type: ADME, cell-free
Method in brief: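 Conjugates were incubated in 90% human plasma from a healthy volunteer. Samples were taken at 0, 5 and 60 min and analysed by HPLC-MS.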

HCT-116 = assay: Potency index, ratio of compound IC50 to Daunomycin IC50 for human HCT116 cells preincubated for 24 hrs under serum free condition followed by compound washout and further incubation for 48 hrs in presence of serum by MTT assay; type: functional

For COc1cccc2c1C(=O)c1c(O)c3c(c(O)c1C2=O)C[C@@](O)(/C(C)=N/OCC(=O)N[C@@H](CC(C)C)C(=O)N[C@@H](CCCNC(=N)N)C(=O)N[C@@H](CCCNC(=N)N)C(=O)N[C@@H](Cc1ccc(O)cc1)C(=O)N[C@H](C(=O)N[C@@H](Cc1cnc[nH]1)C(=O)N[C@@H](CC(C)C)C(=O)N[C@@H](Cc1ccccc1)C(=O)N[C@@H](Cc1ccc(O)cc1)C(=O)N[C@@H](C)C(=O)N[C@H](C(N)=O)[C@@H](C)O)C(C)C)C[C@@H]3O[C@H]1C[C@H](N)[C@H](O)[C@H](C)O1 (X1-LRRYVHLFYAT-NH2), which “Ratio IC50” value (NCI-H1650) is on record?
The value was 60.1.

And the Activity (HT-29)?
The Activity was 58%.

What about the IC50 (MCF7) of the same compound?
Its IC50 is 11.1 µM.

What about the IC50 (PC-3) of the same compound?
Its IC50 is 5.9 µM.

What about the IC50 (PANC-1) of the same compound?
The IC50 was 26.9 µM.

What about the “Ratio IC50” value (U-87 MG) of the same compound?
Its value is 236.9.

What about the IC50 (A2058) of the same compound?
The IC50 was 3.5 µM.

And the Drug uptake [1]?
The Drug uptake was “Not Active”.

And the Stability [2]?
The Stability was “Stable”.

And the “Ratio IC50” value (HCT-116)?
The value was 57.
